# High-throughput results as filed in PubChem.
# MEKK2 mut-MEK5: signal of MEK5 binding to mutant human MEKK2 PB1 domain | percent response, % at 10 µM | 290,000 tested, 0.35% active | bead flow cytometry, Alexa488-MEK5 binding to MEKK2 mutant; in the data active = percent response above about 24%, passing the limit was not always enough
# UCH37 inh: human UCH37 deubiquitinating enzyme inhibition; Q9Y5K5; 330,000 tested, 0.33% active; AID 588478; purified proteasome/UCH37, Ub-AMC cleavage fluorescence; inhibition, % (no concentration beside the values);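 active = mean inhibition over replicate wells above about 20%, limit read from the data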
# Target sequence (Q9Y5K5 whole entry, looked up): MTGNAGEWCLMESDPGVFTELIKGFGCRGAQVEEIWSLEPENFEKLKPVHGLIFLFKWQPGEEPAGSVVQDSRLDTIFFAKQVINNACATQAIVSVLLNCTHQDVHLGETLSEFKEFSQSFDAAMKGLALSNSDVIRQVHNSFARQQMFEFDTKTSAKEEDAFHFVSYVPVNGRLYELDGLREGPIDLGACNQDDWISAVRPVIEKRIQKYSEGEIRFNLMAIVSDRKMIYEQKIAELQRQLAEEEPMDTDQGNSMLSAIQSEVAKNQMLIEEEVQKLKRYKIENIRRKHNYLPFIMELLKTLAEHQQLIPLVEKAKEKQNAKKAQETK
#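 Material: Human UCH37 enzyme supplied as purified proteasome complex | Schedule: 30 min preincubation with enzyme, 25 min cleavage at room temperature | Detection: AMC fluorescence 355/460 nm | Measure: % inhibition of Ub-AMC cleavage fluorescence | Controls: Wells without proteasome as full block, compound-free enzyme plus substrate as uninhibited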
# MEKK2 WT-MEK5: raises or lowers MEK5 binding to wildtype human MEKK2 PB1 domain | bead flow cytometry, Alexa488-MEK5 binding to MEKK2 WT; actives lie on both sides | AID 1531 | 290,000 tested, 1.1% active | Q9Y2U5 | binding response (% of control), % at 10 µM; in the data active = binding response below about 67% or above about 130%
# MEKK3 PB1 HTS: modulators (inhibitors or enhancers) of MEK5 binding to human MEKK3 PB1 domain; Q99759; bead-based flow cytometry, Alexa488-MEK5 binding to MEKK3; actives lie on both sides; 0 = blocked by unlabeled MEK5, 100 = vehicle; binding response (% of control), % at 10 µM; 290,000 tested, 1.4% active; AID 1529;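 active = binding response more than 3 SD above or below the average of its plate-row segment, actives on both sides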;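 also: Alexa488 bead fluorescence after subtracting the streptavidin-only scavenger bead signal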
# Rce1 inhib: blocks yeast Ras-converting enzyme | AID 2563 | 290,000 tested, 0.27% active | calls only | yeast membranes, quenched prenylated peptide cleavage fluorescence | Q03530;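 active = fall in fluorescence gain of 50% or more versus controls, with final raw signal at or below 3038400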
# Target sequence (Q03530 whole entry, looked up): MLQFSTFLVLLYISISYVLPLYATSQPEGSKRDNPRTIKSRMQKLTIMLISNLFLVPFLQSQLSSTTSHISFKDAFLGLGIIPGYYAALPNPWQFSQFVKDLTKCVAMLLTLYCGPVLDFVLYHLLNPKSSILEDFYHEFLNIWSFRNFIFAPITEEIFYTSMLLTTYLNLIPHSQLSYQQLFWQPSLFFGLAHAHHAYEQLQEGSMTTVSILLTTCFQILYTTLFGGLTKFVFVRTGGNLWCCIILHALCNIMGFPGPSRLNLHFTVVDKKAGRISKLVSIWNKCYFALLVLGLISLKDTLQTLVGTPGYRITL
# T cell HTS: modulates CD8 T cell binding to vesicles. 330,000 tested, 0.068% active. 2C CD8+ T cell-vesicle binding, flow cytometry; stronger effect = lower value. response (vesicle binding), % at 7 µM;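 active = response, share of CD8 T cells binding vesicles, and their 90th percentile fluorescence all below set limits, cut at about 80% in these data, passing the limit was not always enough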;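 also: values below 100% mean blocked vesicle binding to the CD8+ T cells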
#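 Material: murine 2C transgenic CD8+ T lymphocytes / Also added: QL9-peptide-loaded Drosophila micro-vesicles bearing Ld, ICAM-1 and B7-1 / Schedule: binding step 1.5 h, 37 °C, antibody labelling 20 min, ice / Signal: flow cytometry, PE anti-B7-1 (FL2) versus Alexa647 anti-CD8 (FL8), PFA-fixed / Evaluation: percent CD8+ FL2 mean versus row control / Benchmarks: naked versus QL9-loaded vesicles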
# MEKK2wt confirm: raises or lowers MEK5 binding to wildtype human MEKK2, retest; binding response (% of control), % at 10 µM; AID 1892; shares compounds with MEKK3 PB1 HTS; bead flow cytometry, Alexa488-MEK5 binding to MEKK2 WT; actives lie on both sides; 5,900 tested, 2.4% active; in the data active = binding response below about 16% or above about 210%; inactive = in between
# MEKK2mut-MEK5: signal of MEK5 binding to mutant human MEKK2, retest | bead flow cytometry, Alexa488-MEK5 binding to MEKK2 mutant | shares compounds with MEKK3 PB1 HTS | percent response, % at 10 µM | AID 1893 | 5,900 tested, 2% active; in the data active = percent response mostly above about 71%, no sharp cut-off; inactive = mostly below about 38%;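 also: higher means compound restores mutant binding toward wildtype level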
# MEKK3-MEK5 inh: MEKK3-MEK5 PB1 inhibition, single concentration confirmation. bead flow cytometry, Alexa488-MEK5 binding to MEKK3; stronger effect = lower value. 5,900 tested, 1.8% active. binding response (% of control), % at 10 µM. shares compounds with MEKK3 PB1 HTS;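 active = binding response below 72% of control, or above a set upper limit, though filed actives all read lower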
# A number is an active result; 0 = inactive; - = no result given; [ ] = another dose, or the depositor's remark. A selection: hits, their analogues and other compounds. The true share with any hit is near 2.5%.
SMILES,MEKK2 mut-MEK5,UCH37 inh,MEKK2 WT-MEK5,MEKK3 PB1 HTS,Rce1 inhib,T cell HTS,MEKK2wt confirm,MEKK2mut-MEK5,MEKK3-MEK5 inh
COc1ccc(/C=N/NC(=S)NC2CCS(=O)(=O)C2)cc1OC (stereo not given),0,-,0,123,0,0,0,0,0
CCC(c1nc2ccccc2c(=O)n1CCCn1ccnc1)N1C(=O)c2ccccc2C1=O (stereo not given),0,0,0,77.0[inhibitor],0,0,0,0,0
O=C(NC(=S)N1CCN(Cc2ccc3c(c2)OCO3)CC1)c1ccc(Cl)cc1,55.0,0,0,0,0,0,0,0,0
CCCC(=O)N/C(N)=N/c1nc(C)c2cc(C)ccc2n1,0,0,0,0,0,0,-,-,-
O=C(Cn1cncn1)NN=Cc1ccncc1,-,0,-,-,-,-,-,-,-
Cc1sc2cc3c(c(C(=O)c4ccccc4)[n+]2c1C)-c1cccc2cccc-3c12,0,0,0,0,0,0,-,-,-
C=CCn1c(=O)c2c3c(sc2n2c(Nc4ccc(OC)cc4)nnc12)CCCC3,0,0,0,0,-,0,-,-,-
COC(=O)C1=NN(c2ccc(Cl)cc2)C2C(=O)N(c3ccccc3OC)C(=O)C12 (stereo not given),0,0,0,143,0,0,0,0,0
CC(C)(C)c1ccc2c(c1)OC(C(=O)NN=Cc1ccc(-c3cccc(C(=O)O)c3)o1)CO2 (stereo not given),-,0,-,-,-,-,-,-,-
O=[N+]([O-])c1ccc(Sc2nnnn2-c2ccccc2)c(Cl)c1,0,0,0,0,0,0,-,-,-
CC1=C(C)CC(C(=O)Nc2nc(-c3ccc(F)cc3)c(C)s2)C(C(=O)O)C1 (stereo not given),0,0,0,0,0,0,-,-,-
Cc1cc(=O)[nH]c2ccccc12,0,0,0,0,0,0,-,-,-
Cc1ccc(C)n1-c1ccc(C(=O)NCc2ccncc2)cc1,0,0,0,50[inhibitor],0,0,0,0,0
CN1C(=NO)c2cccc3cccc1c23,-,0,-,-,-,-,-,-,-
c1ccc(NCc2ccccn2)cc1,0,0,0,138,0,0,0,0,0
CCN1CCN(c2cc(C)c3cc(NC(=O)c4cnccn4)ccc3n2)CC1,0,0,0,0,0,0,-,-,-
Nc1ccc2nc(Cc3ccccc3)[nH]c2c1,0,-,47.0[inhibitor],41.0[inhibitor],0,0,0,0,0
Cc1cccc(NC(=O)c2cc[n+]([O-])cc2)c1C,0,0,0,0,0,0,-,-,-
CCc1cccc(CC)c1NC(=O)COC(=O)c1ccccc1-c1nc2ccccc2s1,0,0,0,48.0[inhibitor],0,0,0,0,0
O=C(O)c1ccccc1/C=N/N1CCN(C2c3ccccc3-c3ccccc32)CC1,0,-,0,71[inhibitor],0,0,0,0,0
Cc1cc(Nc2ccc(C)c(C)c2)c2ccccc2n1,0,0,0,0,0,0,-,-,-
Cc1ccc(C2=NN(S(C)(=O)=O)C(c3cccs3)C2)cc1 (stereo not given),0,0,0,0,0,0,-,-,-
Cc1ccc(S(=O)(=O)N2CC=C(c3ccc(F)cc3)CC2)cc1,0,0,0,140,0,0,0,0,0
Cc1ccc(-c2cc(C(=O)NCCCN3CCOCC3)c3ccccc3n2)cc1C,0,0,0,0,0,0,-,-,-
COc1cccc(C=NNc2ccccc2C(=O)O)c1O,-,0,-,-,-,-,-,-,-
SMILES,MEKK2 mut-MEK5,UCH37 inh,MEKK2 WT-MEK5,MEKK3 PB1 HTS,Rce1 inhib,T cell HTS,MEKK2wt confirm,MEKK2mut-MEK5,MEKK3-MEK5 inh
O=C(CCn1c(=O)sc2ccccc21)Nc1nccs1,0,0,0,0,0,0,-,-,-
CCC(c1nnnn1Cc1ccc2c(c1)OCO2)N1CCN(CC)CC1 (stereo not given),0,0,0,131.0,0,0,0,0,0
NC(Cc1cccc2ccccc12)=NO,-,0,-,-,-,-,-,-,-
CC(C)CSc1nnc2[nH]c(=O)cc(N)n12,0,0,0,60[inhibitor],0,0,0,0,0
O=C(OCC(=O)c1c[nH]c2ccccc12)c1cccc(S(=O)(=O)N2CCCCCC2)c1,0,0,0,130.0,0,0,0,0,0
COC(=O)CN1C(=O)N/C(=C/c2ccc(C)o2)C1=O,0,0,0,0,0,0,-,-,-
O=C(NCC1CCCCC1)C1(CC2CC(c3cccc(Br)c3)=NO2)CCNCC1 (stereo not given),0,0,145,0,0,0,0,0,0
CSc1cccc(NC(=O)/C=C/c2ccc(Cl)cc2)c1,0,0,146,0,0,0,0,0,0
CN(C)CCCN(C(=O)c1ccc(S(=O)(=O)N2CCc3ccccc32)cc1)c1nc2ccc(F)cc2s1,25,0,166,0,0,0,0,0,0
COc1cccc(Nc2nc(-c3sc(NC(=O)CC(C)C)nc3C)cs2)c1,0,0,0,0,0,0,-,-,-
Cc1cc(-c2n[nH]c(=S)n2N=Cc2cccs2)n[nH]1,-,0,-,-,-,-,-,-,-
Cc1ccc(C2OC34CCCCCC3C(C#N)(C(=N)O4)C2(C#N)C#N)cc1 (stereo not given),0,0,0,56.0[inhibitor],0,0,0,0,0
CCCCn1cc(C(C)(C)C)c(C#N)c1NC(C)=O,0,0,52[inhibitor],46[inhibitor],0,0,0,0,0
Cc1ccc(S(=O)(=O)N2CCN(S(=O)(=O)N3CCCCC3)CC2)c(C)c1,0,0,-3.0[inhibitor],1.0[inhibitor],0,0,0,0,0
CCOc1ccc2ccccc2c1C=NNC(=O)CNC(=O)c1ccccc1O,-,0,-,-,-,-,-,-,-
O=C(CNCCC1=CCCCC1)Nc1ccc(N2CCCCCC2)cc1,0,0,188,0,-,0,0,0,0
Cc1[nH]c2ccc(C(=O)NCCCN3CCCCC3)cc2c1C,0,0,0,0,0,0,-,-,-
Cc1cc[n+](C(C)C(=O)c2ccc(-c3ccccc3)cc2)cc1 (stereo not given),0,0,152,0,0,0,0,0,0
CC(C)(C)S(=O)(=O)c1cnc(-c2cnccn2)nc1N,0,0,0,134.0,0,0,0,0,0
CCOc1cccc(C(=O)Nc2ccc(N(CC)CC)cc2)c1,0,0,0,0,0,0,-,-,-
O=C(NN=Cc1cccc([N+](=O)[O-])c1)c1ccc2nc[nH]c2c1,-,0,-,-,-,-,-,-,-
COCc1cc(C)n(CC(=O)Nc2ccccc2C(=O)OC)c(=O)c1C#N,0,0,2.0[inhibitor],2.0[inhibitor],0,0,0,0,0
O=C(N=C1c2ccccc2CN1c1cccc(Cl)c1)c1cccnc1,0,0,0,56[inhibitor],0,0,0,0,0
O=C(CCSc1nc2ccccc2s1)NN=Cc1c(O)ccc2ccccc12,-,0,-,-,-,-,-,-,-
O=C(O)CC1(CC(=O)Nc2ccc3ccccc3c2)CCCCC1,0,0,-1.0[inhibitor],1.0[inhibitor],0,0,0,0,0
